From ChEMBL document CHEMBL4689842, “EUbOPEN Chemogenomics Library wave 1” (2021)

Tested on: HEK-293T
Experiment: Multiplex assay against HEK293T;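 on Population Tubulin-Different-Phenotype (%): share of the cells with healthy nuclei that show this phenotype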
Assay type: toxicity, cell-based
Conditions: human
Outline: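 Four dyes were applied at seeding to live cells: Hoechst33342, BioTracker Green Microtubule Cytoskeleton Dye, MitoTracker Red and Annexin V Alexa Fluor 680. Imaging after compound addition used a CQ1 microscope at 37°C and 5% CO2. CellPathfinder machine-learning gating then sorted cells into Hoechst high-intensity objects or normal cells, normal cells into healthy, pyknosed or fragmented nuclei, and pyknosed cells into mitotic or apoptotic, with tubulin, mitochondrial-mass and membrane-permeability phenotypes given as per cents of healthy-nucleus cells.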

[1] = 12 h, 1 µM, compound concentration 1 uM, replicate 1
[2] = 12 h, 1 µM, compound concentration 1 uM, replicate 2
[3] = 12 h, 10 µM, compound concentration 10 uM, replicate 1
[4] = 12 h, 10 µM, compound concentration 10 uM, replicate 2
[5] = 24 h, 1 µM, compound concentration 1 uM, replicate 1
[6] = 24 h, 1 µM, compound concentration 1 uM, replicate 2
[7] = 24 h, 10 µM, compound concentration 10 uM, replicate 1
[8] = 24 h, 10 µM, compound concentration 10 uM, replicate 2
[9] = 48 h, 1 µM, compound concentration 1 uM, replicate 1
[10] = 48 h, 1 µM, compound concentration 1 uM, replicate 2
[11] = 48 h, 10 µM, compound concentration 10 uM, replicate 1
[12] = 48 h, 10 µM, compound concentration 10 uM, replicate 2
[13] = 12 h, 0 µM, compound concentration 0 uM, replicate 1
[14] = 12 h, 0 µM, compound concentration 0 uM, replicate 2
[15] = 24 h, 0 µM, compound concentration 0 uM, replicate 1
[16] = 24 h, 0 µM, compound concentration 0 uM, replicate 2

CCOc1cc2ncc(C#N)c(Nc3ccc(OCc4ccccn4)c(Cl)c3)c2cc1NC(=O)/C=C/CN(C)C [NERATINIB]
Population Apoptotic (%) [1]: 50% | Population Fragmented Nuclei (%) [1]: 20% | Population Healthy Nuclei (%) [1]: 24% | Population Hoechst High Intensity Objects (%) [1]: 20% | Population Membrane Permeable-Phenotype (%) [1]: 0% | Population Mitochondria Different-Phenotype (%) [1]: 85% | Population Mitotic Cells (%) [1]: 50% | Population Normal (%) [1]: 79% | Population Pyknosed Nuclei (%) [1]: 55% | Population Tubulin-Different-Phenotype (%) [1]: 55% | Total Cell Count [1]: 254 | Population Apoptotic (%) [2]: 21% | Population Fragmented Nuclei (%) [2]: 25% | Population Healthy Nuclei (%) [2]: 46% | Population Hoechst High Intensity Objects (%) [2]: 19% | Population Membrane Permeable-Phenotype (%) [2]: 3% | Population Mitochondria Different-Phenotype (%) [2]: 15% | Population Mitotic Cells (%) [2]: 78% | Population Normal (%) [2]: 80% | Population Pyknosed Nuclei (%) [2]: 27% | Population Tubulin-Different-Phenotype (%) [2]: 15% | Total Cell Count [2]: 471 | Population Apoptotic (%) [3]: 43% | Population Fragmented Nuclei (%) [3]: 25% | Population Healthy Nuclei (%) [3]: 52% | Population Hoechst High Intensity Objects (%) [3]: 29% | Population Mitochondria Different-Phenotype (%) [3]: 22% | Population Mitotic Cells (%) [3]: 56% | Population Normal (%) [3]: 70% | Population Pyknosed Nuclei (%) [3]: 21% | Population Tubulin-Different-Phenotype (%) [3]: 23% | Total Cell Count [3]: 1420 | Population Apoptotic (%) [4]: 33% | Population Fragmented Nuclei (%) [4]: 30% | Population Healthy Nuclei (%) [4]: 50% | Population Hoechst High Intensity Objects (%) [4]: 27% | Population Membrane Permeable-Phenotype (%) [4]: 3% | Population Mitochondria Different-Phenotype (%) [4]: 11% | Population Mitotic Cells (%) [4]: 66% | Population Normal (%) [4]: 72% | Population Pyknosed Nuclei (%) [4]: 18% | Population Tubulin-Different-Phenotype (%) [4]: 15% | Total Cell Count [4]: 844 | Population Apoptotic (%) [5]: 55% | Population Fragmented Nuclei (%) [5]: 19% | Population Healthy Nuclei (%) [5]: 20% | Population Hoechst High Intensity Objects (%) [5]: 20% | Population Membrane Permeable-Phenotype (%) [5]: 2% | Population Mitochondria Different-Phenotype (%) [5]: 80% | Population Mitotic Cells (%) [5]: 44% | Population Normal (%) [5]: 79% | Population Pyknosed Nuclei (%) [5]: 59% | Population Tubulin-Different-Phenotype (%) [5]: 61% | Total Cell Count [5]: 262 | Population Apoptotic (%) [6]: 20% | Population Fragmented Nuclei (%) [6]: 26% | Population Healthy Nuclei (%) [6]: 50% | Population Hoechst High Intensity Objects (%) [6]: 16% | Population Mitochondria Different-Phenotype (%) [6]: 24% | Population Mitotic Cells (%) [6]: 80% | Population Normal (%) [6]: 83% | Population Pyknosed Nuclei (%) [6]: 22% | Population Tubulin-Different-Phenotype (%) [6]: 24% | Total Cell Count [6]: 531 | Population Apoptotic (%) [7]: 50% | Population Fragmented Nuclei (%) [7]: 25% | Population Healthy Nuclei (%) [7]: 50% | Population Hoechst High Intensity Objects (%) [7]: 30% | Population Membrane Permeable-Phenotype (%) [7]: 1% | Population Mitochondria Different-Phenotype (%) [7]: 19% | Population Mitotic Cells (%) [7]: 49% | Population Normal (%) [7]: 69% | Population Pyknosed Nuclei (%) [7]: 23% | Population Tubulin-Different-Phenotype (%) [7]: 19% | Total Cell Count [7]: 1427 | Population Apoptotic (%) [8]: 42% | Population Fragmented Nuclei (%) [8]: 31% | Population Healthy Nuclei (%) [8]: 49% | Population Hoechst High Intensity Objects (%) [8]: 25% | Population Membrane Permeable-Phenotype (%) [8]: 0% | Population Mitochondria Different-Phenotype (%) [8]: 12% | Population Mitotic Cells (%) [8]: 57% | Population Normal (%) [8]: 74% | Population Pyknosed Nuclei (%) [8]: 18% | Population Tubulin-Different-Phenotype (%) [8]: 14% | Total Cell Count [8]: 857 | Population Apoptotic (%) [9]: 62% | Population Fragmented Nuclei (%) [9]: 23% | Population Healthy Nuclei (%) [9]: 17% | Population Hoechst High Intensity Objects (%) [9]: 23% | Population Membrane Permeable-Phenotype (%) [9]: 2% | Population Mitochondria Different-Phenotype (%) [9]: 56% | Population Mitotic Cells (%) [9]: 37% | Population Normal (%) [9]: 76% | Population Pyknosed Nuclei (%) [9]: 58% | Population Tubulin-Different-Phenotype (%) [9]: 29% | Total Cell Count [9]: 277 | Population Apoptotic (%) [10]: 17% | Population Fragmented Nuclei (%) [10]: 21% | Population Healthy Nuclei (%) [10]: 62% | Population Hoechst High Intensity Objects (%) [10]: 15% | Population Mitochondria Different-Phenotype (%) [10]: 14% | Population Mitotic Cells (%) [10]: 82% | Population Normal (%) [10]: 84% | Population Pyknosed Nuclei (%) [10]: 16% | Population Tubulin-Different-Phenotype (%) [10]: 27% | Total Cell Count [10]: 609 | Population Apoptotic (%) [11]: 52% | Population Fragmented Nuclei (%) [11]: 29% | Population Healthy Nuclei (%) [11]: 46% | Population Hoechst High Intensity Objects (%) [11]: 32% | Population Membrane Permeable-Phenotype (%) [11]: 0% | Population Mitochondria Different-Phenotype (%) [11]: 15% | Population Mitotic Cells (%) [11]: 47% | Population Normal (%) [11]: 67% | Population Pyknosed Nuclei (%) [11]: 23% | Population Tubulin-Different-Phenotype (%) [11]: 16% | Total Cell Count [11]: 1487 | Population Apoptotic (%) [12]: 42% | Population Fragmented Nuclei (%) [12]: 32% | Population Healthy Nuclei (%) [12]: 51% | Population Hoechst High Intensity Objects (%) [12]: 24% | Population Mitochondria Different-Phenotype (%) [12]: 16% | Population Mitotic Cells (%) [12]: 58% | Population Normal (%) [12]: 75% | Population Pyknosed Nuclei (%) [12]: 16% | Population Tubulin-Different-Phenotype (%) [12]: 21% | Total Cell Count [12]: 828

CCNc1cc(N[C@H]2CC[C@H](O)CC2)nc(Nc2ccc3c(ccn3Cc3ccccc3)c2)n1
Population Apoptotic (%) [13]: 42% | Population Fragmented Nuclei (%) [13]: 21% | Population Healthy Nuclei (%) [13]: 10% | Population Hoechst High Intensity Objects (%) [13]: 21% | Population Membrane Permeable-Phenotype (%) [13]: 16% | Population Mitochondria Different-Phenotype (%) [13]: 41% | Population Mitotic Cells (%) [13]: 57% | Population Normal (%) [13]: 78% | Population Pyknosed Nuclei (%) [13]: 67% | Population Tubulin-Different-Phenotype (%) [13]: 50% | Total Cell Count [13]: 667 | Population Apoptotic (%) [14]: 29% | Population Fragmented Nuclei (%) [14]: 3% | Population Healthy Nuclei (%) [14]: 38% | Population Hoechst High Intensity Objects (%) [14]: 6% | Population Membrane Permeable-Phenotype (%) [14]: 1% | Population Mitochondria Different-Phenotype (%) [14]: 83% | Population Mitotic Cells (%) [14]: 70% | Population Normal (%) [14]: 93% | Population Pyknosed Nuclei (%) [14]: 58% | Population Tubulin-Different-Phenotype (%) [14]: 97% | Total Cell Count [14]: 1155 | Population Apoptotic (%) [1]: 23% | Population Fragmented Nuclei (%) [1]: 12% | Population Healthy Nuclei (%) [1]: 54% | Population Hoechst High Intensity Objects (%) [1]: 10% | Population Mitochondria Different-Phenotype (%) [1]: 27% | Population Mitotic Cells (%) [1]: 76% | Population Normal (%) [1]: 89% | Population Pyknosed Nuclei (%) [1]: 32% | Population Tubulin-Different-Phenotype (%) [1]: 46% | Total Cell Count [1]: 618 | Population Apoptotic (%) [2]: 7% | Population Fragmented Nuclei (%) [2]: 3% | Population Healthy Nuclei (%) [2]: 85% | Population Hoechst High Intensity Objects (%) [2]: 2% | Population Membrane Permeable-Phenotype (%) [2]: 10% | Population Mitochondria Different-Phenotype (%) [2]: 33% | Population Mitotic Cells (%) [2]: 92% | Population Normal (%) [2]: 97% | Population Pyknosed Nuclei (%) [2]: 11% | Population Tubulin-Different-Phenotype (%) [2]: 80% | Total Cell Count [2]: 1484 | Population Apoptotic (%) [15]: 59% | Population Fragmented Nuclei (%) [15]: 26% | Population Healthy Nuclei (%) [15]: 10% | Population Hoechst High Intensity Objects (%) [15]: 19% | Population Membrane Permeable-Phenotype (%) [15]: 5% | Population Mitochondria Different-Phenotype (%) [15]: 51% | Population Mitotic Cells (%) [15]: 40% | Population Normal (%) [15]: 80% | Population Pyknosed Nuclei (%) [15]: 63% | Population Tubulin-Different-Phenotype (%) [15]: 53% | Total Cell Count [15]: 694 | Population Apoptotic (%) [16]: 37% | Population Fragmented Nuclei (%) [16]: 2% | Population Healthy Nuclei (%) [16]: 30% | Population Hoechst High Intensity Objects (%) [16]: 8% | Population Membrane Permeable-Phenotype (%) [16]: 2% | Population Mitochondria Different-Phenotype (%) [16]: 91% | Population Mitotic Cells (%) [16]: 62% | Population Normal (%) [16]: 91% | Population Pyknosed Nuclei (%) [16]: 66% | Population Tubulin-Different-Phenotype (%) [16]: 96% | Total Cell Count [16]: 1176 | Population Apoptotic (%) [5]: 20% | Population Fragmented Nuclei (%) [5]: 9% | Population Healthy Nuclei (%) [5]: 76% | Population Hoechst High Intensity Objects (%) [5]: 7% | Population Membrane Permeable-Phenotype (%) [5]: 8% | Population Mitochondria Different-Phenotype (%) [5]: 18% | Population Mitotic Cells (%) [5]: 79% | Population Normal (%) [5]: 92% | Population Pyknosed Nuclei (%) [5]: 13% | Population Tubulin-Different-Phenotype (%) [5]: 54% | Total Cell Count [5]: 703 | Population Apoptotic (%) [6]: 9% | Population Fragmented Nuclei (%) [6]: 11% | Population Healthy Nuclei (%) [6]: 83% | Population Hoechst High Intensity Objects (%) [6]: 2% | Population Membrane Permeable-Phenotype (%) [6]: 12% | Population Mitochondria Different-Phenotype (%) [6]: 14% | Population Mitotic Cells (%) [6]: 90% | Population Normal (%) [6]: 97% | Population Pyknosed Nuclei (%) [6]: 4% | Population Tubulin-Different-Phenotype (%) [6]: 75% | Total Cell Count [6]: 2335
